In ChEMBL document CHEMBL1122567, “Conformationally restricted congeners of dopamine derived from octahydrobenzo[g]quinoline and octahydrobenzo[f]quinoline” (J Med Chem, 1984):
Activity calls are given as the source filed them. The rule behind the calls is not given here.

Legend:
[1] = organism: Rattus norvegicus; test: Compound was evaluated for inhibition of binding of [3H]spiroperidol to rat caudate tissue.; format: functional, organism-based
[2] = test system: Felis catus; test: Compound was evaluated for the inhibition of the cardioaccelerator nerve of the cat at a dose 4 umol/kg (n = 3); format: functional
How it was run: (§1)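 Cats were anaesthetised with pentobarbital sodium (30 mg/kg) injected into the thoracic cavity. The right cardioaccelerator nerve was isolated and stimulated through bipolar platinum electrodes at 2 Hz, 2-ms pulses and supramaximal voltage, usually for 30 s. Arterial pressure was recorded from the right femoral artery, and heart rate by cardiotachometer. The highest dose tested was 4 µmol/kg, with n = 3.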

[3] = organism: Rattus norvegicus; test: Compound was evaluated for inhibition of binding of [3H]dopamine to rat caudate tissue.; format: functional, organism-based
[4] = test system: Felis catus; test: Compound was evaluated for the inhibition of the cardioaccelerator nerve of the cat at a dose 4 umol/kg; format: functional; how it was run: as §1
[5] = test system: Felis catus; test: Compound was evaluated for the inhibition of the cardioaccelerator nerve of the cat; I - inactive at a dose 4 umol/kg (n = 3); format: functional, organism-based; how it was run: as §1

**Q.** Which IC50 [1] does the source give for `CCCN1CCC[C@@H]2Cc3c(O)cc(O)cc3C[C@H]21` here?
**A.** 15 µM

**Q.** What about the ED50 [2] of the same compound?
**A.** 1.74 µmol/kg

**Q.** What about the IC50 [3] of the same compound?
**A.** 0.37 µM

**Q.** `CN1CCc2cccc3c2[C@H]1Cc1ccc(O)c(O)c1-3` [APOMORPHINE] was tested. Which IC50 [1] did it give?
**A.** 1.1 µM

**Q.** What about the ED50 [2] of the same compound?
**A.** 0.022 µmol/kg

**Q.** `CCCN1CCC[C@H]2c3cc(O)cc(O)c3CC[C@H]21` was tested. Which ED50 [4] did it give?
**A.** > 4 µmol/kg

**Q.** And the IC50 [1]?
**A.** 11 µM

**Q.** What about the IC50 [3] of the same compound?
**A.** 1.7 µM

**Q.** Which IC50 [1] does the source give for `Oc1cc(O)c2c(c1)[C@@H]1CCCN[C@@H]1CC2` here?
**A.** 113 µM

**Q.** What about the IC50 [3] of the same compound?
**A.** 11.1 µM

**Q.** Which results are given for `CCN1CCC[C@@H]2c3cc(O)cc(O)c3CC[C@H]21`?
**A.** IC50 [1]: 2.4 µM; ED50 [2]: 0.0021 µmol/kg; IC50 [3]: 0.09 µM

**Q.** Which results are given for `CCN1CCC[C@@H]2Cc3c(O)cc(O)cc3C[C@H]21`?
**A.** ED50 [5]: inactive; IC50 [1]: 32 µM; IC50 [3]: 0.44 µM

**Q.** Which results are given for `Oc1cc(O)c2c(c1)[C@@H]1CCCN[C@H]1CC2`?
**A.** IC50 [1]: 25 µM; IC50 [3]: 1 µM

**Q.** `Oc1cc(O)c2c(c1)C[C@H]1NCCC[C@@H]1C2` was tested. Which ED50 [5] did it give?
**A.** inactive

**Q.** What about the IC50 [1] of the same compound?
**A.** 264 µM

**Q.** What about the IC50 [3] of the same compound?
**A.** 12.8 µM

**Q.** With `CCCN1CCC[C@@H]2c3cc(O)cc(O)c3CC[C@H]21` as the compound, how does the IC50 [1] read?
**A.** 1 µM

**Q.** And the ED50 [2]?
**A.** 0.0047 µmol/kg

**Q.** What about the IC50 [3] of the same compound?
**A.** 0.04 µM

**Q.** Which results are given for `CCN1CCC[C@H]2c3cc(O)cc(O)c3CC[C@H]21`?
**A.** ED50 [4]: > 4 µmol/kg; IC50 [1]: 10 µM; IC50 [3]: 0.43 µM
